# Diaphorase inh: diaphorase inhibition or chemical oxidation counter-screen; diaphorase resazurin-to-resorufin fluorescence, NADH, 16 min; bacterial (C. kluyveri) enzyme, not human; 0.69% of 190,000 active; inhibition, % at 20 µM;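 active means primary screen inhibition at 20 µM above a set limit, cut at about 50% in these data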;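 further: plate controls were DMSO with full reaction for no effect and wells lacking NADH for full effect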
#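 material = Clostridium kluyveri diaphorase enzyme | amount = 0.14 U/mL diaphorase, enzyme working solution | schedule = incubation 16 min, room temperature | detection = fluorescence of resorufin formed from resazurin, Ex 544/Em 590 nm | benchmarks = positive control minus NADH, DMSO neutral control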
# HKDC1 inhibitor: inhibitors of human hexokinase HKDC1 | inhibition, % at 20 µM | 0.16% of 340,000 active | Q2TB90 | AID 493160 | recombinant HKDC1, G6PDH/diaphorase resazurin coupled fluorescence;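 active means inhibition above about 35% when tested at 20 µM, limit read from the data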;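 further: plate controls were DMSO wells with enzyme for no effect and DMSO wells lacking enzyme for full effect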
# Target sequence (Q2TB90 whole entry, looked up): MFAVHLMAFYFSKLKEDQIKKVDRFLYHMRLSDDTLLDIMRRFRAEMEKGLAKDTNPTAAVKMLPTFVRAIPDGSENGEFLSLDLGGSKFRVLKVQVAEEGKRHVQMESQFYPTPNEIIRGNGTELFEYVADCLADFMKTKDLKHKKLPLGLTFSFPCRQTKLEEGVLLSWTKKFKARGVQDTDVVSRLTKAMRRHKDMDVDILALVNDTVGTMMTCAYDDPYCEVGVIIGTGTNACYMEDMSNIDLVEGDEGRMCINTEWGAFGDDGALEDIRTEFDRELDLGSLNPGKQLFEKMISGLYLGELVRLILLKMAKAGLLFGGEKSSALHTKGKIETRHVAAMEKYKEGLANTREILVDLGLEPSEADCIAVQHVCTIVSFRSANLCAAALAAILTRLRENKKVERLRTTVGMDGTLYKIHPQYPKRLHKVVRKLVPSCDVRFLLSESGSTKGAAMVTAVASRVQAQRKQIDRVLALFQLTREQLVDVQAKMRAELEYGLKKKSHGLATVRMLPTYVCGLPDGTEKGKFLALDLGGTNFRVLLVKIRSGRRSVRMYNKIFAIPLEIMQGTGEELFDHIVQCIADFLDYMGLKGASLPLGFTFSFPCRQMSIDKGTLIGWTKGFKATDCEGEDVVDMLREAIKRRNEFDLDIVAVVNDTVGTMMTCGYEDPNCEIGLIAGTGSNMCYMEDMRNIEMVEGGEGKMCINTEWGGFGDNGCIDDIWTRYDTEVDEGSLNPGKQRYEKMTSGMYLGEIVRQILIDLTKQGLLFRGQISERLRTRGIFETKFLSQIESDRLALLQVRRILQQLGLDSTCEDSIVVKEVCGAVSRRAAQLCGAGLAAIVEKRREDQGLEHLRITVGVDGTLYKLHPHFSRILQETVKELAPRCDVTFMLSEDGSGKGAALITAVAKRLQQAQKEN
#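 Material – in-house recombinant HK5 (HKDC1) enzyme · Quantity – HKDC1 at 5 µg/mL · Buffer or medium – pH 8.0 Tris buffer with 10 mM MgCl2 · Reagent – glucose with 1 mM ATP · Dosing – single 20 µM dose · Times – reaction time 90 min, room temperature, protected from light · Technique – resorufin fluorescence at 613 nm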
# G6PDH CS: inhibits Leuconostoc G6PDH, flagging false hits in G6PDH-based assays; Purified L. mesenteroides G6PDH, diaphorase/resazurin coupled fluorescence, 45 min; inhibition, % at 5 µM; 0.12% of 200,000 active; in the data active means inhibition above about 50%
# SUMO HTRF inh: blocks human SUMOylation mediated by UBC9; P63279; HTRF SUMOylation assay, SAE1/SAE2 + UBC9, in vitro; inhibition, % at 35 µM; 0.36% of 290,000 active; AID 2006; in the data active means inhibition above about 50%, passing the limit was not always enough
# p97 ATPase inh: human p97 ATPase inhibition; AID 1481; inhibition, % at 8 µM; P55072; 0.42% of 220,000 active; recombinant p97 ATPase, Kinase-Glo ATP luminescence, 3 h; in the data active means inhibition above about 15%;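 further: 0% = DMSO vehicle and 100% = wells lacking enzyme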
# * = called active by the depositor; / = no result shown. A selection: hits, their analogues and other compounds. The true share with any hit is near 0.95%.
SMILES,Diaphorase inh,HKDC1 inhibitor,G6PDH CS,SUMO HTRF inh,p97 ATPase inh
Cc1noc(C)c1NC(=O)N(C)C[C@H]1Oc2c(NS(=O)(=O)c3cn(C)cn3)cccc2C(=O)N([C@H](C)CO)C[C@@H]1C,/,-0.1,/,/,/
O=c1c(-c2ccccc2)coc2c(CN3CCCC3)c(O)ccc12,15.8,-8.4,5.0,50.3*,-2.1
O=C(COC(=O)c1ccc(NS(=O)(=O)c2cccs2)cc1)Nc1nc2c(F)c(F)c(F)cc2s1,23.6,1.4,3.5,80.5*,2.8
O=C(O)c1ccc(N/N=C/C(Br)=C/c2ccccc2)cc1,/,1.4,/,10.2,14.7*
Cc1cc(C(=O)N/N=C/c2ccc(-c3ccccc3Cl)o2)n[nH]1,0.6,-2.1,-6.1,13.8,5.8
CC(=O)NC(c1ccc(C)cc1)c1cc([N+](=O)[O-])c2cccnc2c1O (centres undefined),60.2*,19.9,60.7*,10.4,8.1
CC(C)C(=O)NC(=S)Nc1ccccn1,7.8,-2.8,9.4,24.3,20.4*
CC(=O)Nc1cc(NC(C)=O)cc(C(=O)NCC2(N3CCOCC3)CCCCC2)c1,/,1.1,/,/,/
Cc1ccccc1-c1cc2c(nn1)-c1ccccc1C2=O,64.9*,9.1,53.1*,88.4*,3.9
O=C1/C(=C\c2ccco2)SC(=S)N1c1ccc(O)cc1,13.4,-6.1,1.2,56.8*,9.2
O=C(O)c1cccc(NC2=C(n3nnc4ccccc43)C(=O)c3ccccc3C2=O)c1,/,16.2,/,25.3,3.9
CCC(=O)N1N=C(c2c(-c3ccccc3)c3cc(Cl)ccc3[nH]c2=O)CC1c1ccco1 (centres undefined),-6.8,-16.0,-15.4,54.1*,1.8
O=C(NCc1ccccn1)c1cccc(S(=O)(=O)N2CCc3ccccc32)c1,/,-0.4,/,/,/
NC(=O)CN1CCOCCN(CC(N)=O)CCOCC1,8.2,-0.2,55.9*,5.4,/
Cc1cccc(NC(=O)CCNC(=O)c2ccc(Br)cc2)c1C,/,4.8,/,3.7,/
CN(C)c1ccc(/C=N/NC(=O)c2ccccc2Cl)cc1,14.3,13.4,-1.6,-3.5,-0.7
CC(=O)OCCN(CCCn1c(-c2ccncc2)nc2ccccc21)c1nc(CN2CCCCC2)cs1,/,-3.3,/,21.8,/
Oc1ccc(C=Nc2cccc3ncccc23)c(O)c1,45.1,18.3,-39.7,92.5,9.1
Nc1ncc(-c2ccccc2)c(-c2ccc(O)cc2O)n1,/,-1.2,/,7.7,/
O=C(COc1ncnc2cc([N+](=O)[O-])ccc12)NC(=O)NC1CCCCC1,5.0,1.4,1.1,-7.4,0.4
CCCNC1=C(N(C(C)=O)c2cccc(F)c2)C(=O)c2ccccc2C1=O,34.4,19.4,52.4*,14.0,-3.9
CSc1ncccc1C(=O)NCC(c1cccs1)N1CCOCC1 (centres undefined),/,0.6,/,/,/
NC(=O)c1cc(Cl)ccc1OCC(=O)NC1CC1,/,-5.6,/,/,/
Nc1ccc2c(c1Cl)C(=O)c1ccc(N)c(Cl)c1C2=O,/,30.4,/,31.1,10.8
COc1ccc2oc(=O)c(C(=O)NCc3ccco3)cc2c1,3.4,-10.1,8.7,51.8*,1.4
SMILES,Diaphorase inh,HKDC1 inhibitor,G6PDH CS,SUMO HTRF inh,p97 ATPase inh
Cc1cccn2c(=O)c3cc(C(=O)N4COCC4(C)C)sc3nc12,17.8,19.3,-1.6,18.5,2.5
CC(C)Cc1nnc(NC(=O)c2ccc(S(=O)(=O)N3CCCC3)cc2)s1,/,-3.6,/,/,/
CN1C2CCC1CC(NS(=O)(=O)c1ccc(C#N)cc1)C2 (centres undefined),/,-4.7,/,8.7,/
CC(=O)C1=C(C)OC(N)=C(C#N)C1c1cccc2ccccc12 (centres undefined),/,15.1,/,4.5,14.6*
O=C1C[C@@H]2c3c(cccc3CN1Cc1ccccc1F)C[C@@H](O)[C@H]2O,/,-4.4,/,/,/
O=C(NC1CCCCC1)Oc1cccc2ccccc12,27.9,4.4,52.1*,19.6,2.9
CCN1/C(=C/C=C/c2oc3ccc4ccccc4c3[n+]2CC)Oc2ccc3ccccc3c21,-24.6,50.8*,2.5,89.9*,3.7
CCCNC(=O)NC(=O)CSc1nnc(-c2c[nH]c3ccccc23)o1,/,1.2,/,-1.0,/
O=C(O)CCCNc1cc(N2CCC3(CC2)OCCO3)c2noc3c2c1C(=O)c1ccccc1-3,50.1*,/,38.7,38.2,2.3
O=C(NC1CCCCC1)C1CC(=O)N(c2ccccc2)C1 (centres undefined),/,3.6,/,6.5,/
O=C(NCC1CCCO1)c1cn(-c2ccccc2)nc1-c1ccccc1 (centres undefined),58.3*,-3.4,6.6,5.2,4.0
COC(=O)CCC(=O)N1CCCC(CO)(Cc2ccccc2F)C1 (centres undefined),/,-5.9,/,3.1,/
CC(C)(C)NCC(=Cc1ccccc1)C(=O)c1ccccc1,/,8.4,/,/,/
CCC(C(=O)NC1CCCC1)N(C(=O)Cn1nnc(-c2ccc(C)o2)n1)c1cccc(OC)c1 (centres undefined),/,-2.8,/,5.1,/
N#CC1=C(N)C(C#N)(C#N)[C@H](c2ccoc2)[C@H]2CN(Cc3ccccc3)CC=C12,15.2,13.8,1.1,62.1*,7.6
COC(=O)/C=c1/sc2nc3ccccc3n2c1=O,-2.3,-31.8,9.0,18.9,-1.6
O=C(NC1CCCCC1)C(c1ccc(O)c(O)c1)N(C(=O)Cn1nnc2ccccc21)c1cccc(O)c1 (centres undefined),56.1*,-4.4,17.2,14.3,6.7
Cc1ccc(-n2nc3cc(C)c(N)cc3n2)cc1,76.4*,12.3,24.6,27.3,1.9
O=[N+]([O-])c1cccc(/C=N/n2c(-c3cccnc3)n[nH]c2=S)c1,39.4,-8.4,-2.3,-0.8,6.3
O=C(N/N=C\c1ccc(-c2ccccc2[N+](=O)[O-])o1)C1COc2cc3ccccc3cc2O1 (centres undefined),64.4*,7.8,19.0,-4.9,8.7
O=c1[nH]cc(N=Cc2cc(Cl)cc(Cl)c2O)c(=O)[nH]1,/,18.8,/,56.7*,/
COc1ccc(CCN=C(NS(=O)(=O)c2ccc(Cl)cc2)c2ccccc2)cc1,51.8*,6.7,5.3,-4.7,3.4
CC(=O)N(C1=C(N)C(=O)c2ccccc2C1=O)C(C)C,13.7,8.1,42.5,10.4,0.1
COc1cc(/C=C2\SC(N)=NC2=O)cc(Cl)c1O,/,16.4,/,-10.8,/
Cc1cc(C(=O)NC(C)Cc2ccccc2)cc(C)c1[N+](=O)[O-] (centres undefined),68.9*,5.2,3.4,8.0,-1.5
SMILES,Diaphorase inh,HKDC1 inhibitor,G6PDH CS,SUMO HTRF inh,p97 ATPase inh
Cc1ccc(N/N=C/c2c(C)c(C#N)c(=O)n(C)c2O)cc1C,69.1*,3.3,29.5,32.2,2.7
Cc1nc(SCC(=O)NNC(=O)c2ccc(F)cc2)c2ccccc2n1,/,-9.1,/,/,/
Cn1c(C(=O)N2COCC2(C)C)cc2c(=O)n3ccccc3nc21,17.3,-5.0,4.0,53.1*,-1.8
O=C(CN1C(=O)/C(=C/c2ccco2)SC1=S)Nc1ccc(C(=O)O)c(O)c1,/,16.9,/,71.8*,/
CCc1ccc(-n2nc3cc(C)c(N)cc3n2)cc1,/,23.3,/,18.6,/
CC(C(=O)Nc1ccc(C(=O)O)c(O)c1)N1C(=O)/C(=C\c2ccco2)SC1=S (centres undefined),/,14.0,/,57.0*,/
O=C(N/N=C\c1ccc(-c2ccccc2[N+](=O)[O-])o1)C1COc2ccccc2O1 (centres undefined),39.4,-1.0,-12.1,-11.2,-6.4

# High-throughput results deposited in PubChem BioAssay by several laboratories.
